High-throughput results (PubChem)
A selection: hits, their analogues and other compounds. The true share with any hit is near 9.6%.
PMI act satM6P: activators of human phosphomannose isomerase at near-saturating mannose 6-phosphate | P34949 | coupled PMI enzyme assay, resazurin fluorescence, 20 min; hits give high values; 1 = untreated enzyme, 0 = substrate-free blank | activation factor at 20 µM | 0.34% of 190,000 active | AID 1216;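 active means activation factor of 2 or more at 20 µM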
Target sequence (P34949 whole entry, looked up): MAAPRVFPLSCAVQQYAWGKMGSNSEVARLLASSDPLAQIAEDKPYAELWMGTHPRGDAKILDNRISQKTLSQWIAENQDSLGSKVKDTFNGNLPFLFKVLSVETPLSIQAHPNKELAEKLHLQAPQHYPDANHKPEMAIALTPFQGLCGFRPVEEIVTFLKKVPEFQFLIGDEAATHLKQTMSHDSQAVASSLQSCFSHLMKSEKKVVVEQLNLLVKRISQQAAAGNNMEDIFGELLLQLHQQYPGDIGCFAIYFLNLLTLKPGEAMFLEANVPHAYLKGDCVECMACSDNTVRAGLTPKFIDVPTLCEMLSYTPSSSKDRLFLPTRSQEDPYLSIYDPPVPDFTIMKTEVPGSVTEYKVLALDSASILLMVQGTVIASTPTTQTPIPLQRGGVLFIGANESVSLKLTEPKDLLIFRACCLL
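assay system = human phosphomannose isomerase with PGI, G6PDH, diaphorase coupling enzymes | quantity = 15 ng/mL PMI | incubation = enzyme reaction with compound 20 min at room temperature | medium = HEPES pH 7.4 buffer with MgCl2 and Tween-20 | compound dosing = one concentration, 20 µM, in 1% DMSO | measured by = Diaphorase-driven resazurin-to-resorufin fluorescence, excitation 544, emission 590 nm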
HCT116 PTEN-null: growth suppressors of cells with PTEN tumor suppressor deletion | viability, % at 10 µM | AID 827 | 1.2% of 140,000 active | HCT116 PTEN-null viability, CellTiter-Glo, 60 h; hits give low values;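 active means viability at or below a set limit, 4 SD under the median of all tested compounds, cut at about 3.7% in these data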;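 further: PTEN knockout HCT116 line with beta catenin targeted HCT116 as companion control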
PMI act: activators of human phosphomannose isomerase. 0.005% of 190,000 active. activation factor at 20 µM. purified human PMI, coupled resazurin fluorescence, 20 min; hits give high values; 1 = vehicle control, 0 substrate-free wells. P34949;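 active means activation factor of 2 or more at 20 µM, relative to plate controls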
L major viab: inhibitors of Leishmania major promastigote growth | 9% of 200,000 active | inhibition, % at 10 µM | Leishmania major promastigotes, resazurin fluorescence viability | AID 1063; in the data active means inhibition above about 50%;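 further: promastigotes grown with compound for 44 hours at 28 °C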
HCT116 bCat-KO: beta-catenin-lacking colon tumor cell growth suppression; HCT116 beta-catenin knockout viability, CellTiter-Glo, 60 h; hits give low values; viability, % at 10 µM; 1.5% of 140,000 active;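 active means viability at or under a set limit, the compound median less 4 SD, cut at about 6% in these data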;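 further: 0% = Hyamine 1622 control at 20 µM and 100% = untreated cell control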
Numbers without * were called inactive; / = no result shown.

SMILES | PMI act satM6P | HCT116 PTEN-null | PMI act | L major viab | HCT116 bCat-KO
CN(C)C(CNC(=O)c1cccc(OC(F)F)c1)c1ccco1 (stereo not drawn) | 1 | 89 | 1 | 59* | 92
CCC1=C/C(=C/c2sc3ccccc3[n+]2CC)CC(C)(C)C1 | 2.3* | / | 1.6 | 99* | /
O=C(Nc1ccc(Cc2ccncc2)cc1)C1CCC(N2C(=O)C3C4C=CC(C5CC45)C3C2=O)CC1 (stereo not drawn) | 0.9 | 79 | 0.9 | 52* | 82
Cc1nn(CC(=O)NCc2cccnc2)c(C)c1[N+](=O)[O-] | 1 | / | 0.9 | -7 | /
CCN(CC)CCCNC(=S)Nc1ccc(Br)cc1 | / | / | / | 83* | /
CC(C)C(=O)Nc1ccccc1C(=O)N/N=C/c1ccc([N+](=O)[O-])cc1 | 1 | 94 | 1.2 | 52* | 94
CC1CCCCN1S(=O)(=O)c1ccc(C(=O)Nc2nnc(-c3ccccc3Cl)o2)cc1 (stereo not drawn) | 1 | 17 | 1 | 99* | 23
CCOc1cccc(CNCc2cccnc2)c1OCc1ccccc1 | 1 | / | 1 | 15 | /
CCOCCCNCc1c(Cl)cccc1Cl | 1 | 106 | 1 | 2 | 92
N#CCCn1nc(-c2ccc([N+](=O)[O-])cc2)cc1Nc1ccccc1NC(=O)C(F)(F)F | 0.9 | 83 | 0.9 | 5 | 84
CSc1nc2c(c(-c3ccccc3)c1C#N)CCC2 | / | / | / | 2 | /
COC(=O)CNC(c1ccccc1)c1cc(Br)ccc1NC(=O)CCN1CCOCC1 (stereo not drawn) | 0.8 | 83 | 0.7 | 100* | 86
COc1ccc(N2C(=O)C(CC(N)=O)N(NC(=O)c3cccc(OC)c3)C2=S)cc1 (stereo not drawn) | 1 | / | 1 | -3 | /
Cc1ccc2nc(-c3ccco3)c(Nc3ccccc3)n2c1 | 0.9 | 95 | 1 | 4 | 90
CCOc1cccc(CNn2cnnc2)c1OCc1ccccc1Cl | 1 | 88 | 1 | 4 | 85
N#Cc1c(-c2ccccc2)c(-c2ccccc2)n(Cc2ccco2)c1NC(=O)c1cccs1 | 0.9 | 70 | 0.9 | 62* | 73
CC(C)(C)c1cc(C(=O)N/N=C/c2ccccc2O)n(-c2ccccc2)n1 | 1.1 | 11 | 1 | 99* | 8
O=C(NCC1CCCO1)/C(=C/c1cn(-c2ccccc2)nc1-c1cccnc1)NC(=O)c1ccccc1 (stereo not drawn) | 1 | / | 1 | 0 | /
COc1ccc(/C=N/Nc2nnc(Cc3ccc(OC)c(OC)c3)c(=O)[nH]2)cc1OC | 0.9 | 93 | 0.9 | 81* | 91
Clc1ccc(SCCCCn2ccnc2)cc1 | 0.9 | 63 | 0.8 | 100* | 53
O=C(CN(C(=O)C1CSC(=O)C1)c1cccc(F)c1)NC1CCCC1 (stereo not drawn) | 1 | / | 1 | -9 | /
O=C(N/N=C/c1ccncc1)c1ccc(COc2cccc3cccnc23)cc1 | 0.9 | / | 1.2 | 2 | /
O=C(CNS(=O)(=O)c1ccc(Br)s1)NCC1COc2ccccc2O1 (stereo not drawn) | 1 | 104 | 1 | 59* | 95
Cc1cc(C)c(NC(=O)/C(=C/c2ccccc2)c2ccccc2)c(C)c1 | 0.9 | 75 | 0.9 | 98* | 73
Nc1ccc(C(=O)OCc2ccncc2)cc1[N+](=O)[O-] | 1 | / | 1.1 | -6 | /
SMILES | PMI act satM6P | HCT116 PTEN-null | PMI act | L major viab | HCT116 bCat-KO
COc1ccc(NC(=O)N(CCCN2CCOCC2)Cc2cccnc2)c(OC)c1 | / | / | / | 7 | /
COc1ccc(NC(=S)Nc2cccc([N+](=O)[O-])c2)cc1 | 1.1 | 79 | 1 | 87* | 84
Cc1[nH][nH]c(=O)c1C(c1ccc(-c2ccc(C(=O)O)cc2)o1)c1c(C)[nH][nH]c1=O | 1.1 | / | 1.1 | -6 | /
Cc1ccc(C)c(NS(=O)(=O)c2ccc(NC(=O)CSc3ccc(Cl)cc3)cc2)c1 | 0.9 | 104 | 0.9 | 50 | 93
CCOc1ccc(NC(=S)N2CCN(CCN3C(=O)c4cccc5cccc(c45)C3=O)CC2)cc1 | 1 | / | 1 | 71* | /
Cc1ccc(NC(=S)N2CCCN(Cc3ccc(F)cc3)C2)c(C)c1 | 1 | / | 1.1 | 89* | /
Nc1c(Cl)ncnc1N/N=C/c1ccc2ccccc2n1 | 1.7 | 3.0* | 1.5 | 100* | 5.1*
COc1ccc([N+](=O)[O-])cc1N(CC(O)CN1CCCCC1)S(=O)(=O)c1ccc(C)cc1 (stereo not drawn) | / | / | / | 56* | /
Cc1[nH]n2c(=O)c3c(nc2c1-c1ccccc1)CCC3 | 1 | 83 | 1 | 22 | 97
CCN(CC)S(=O)(=O)c1ccc(C(=O)N(c2ccccc2)C2C=CS(=O)(=O)C2)cc1 (stereo not drawn) | 1.1 | / | 1.1 | 0 | /
O=C(NCCc1ccc(Cl)cc1)/C(=C/c1cccnc1)NC(=O)c1ccccc1 | 1 | 93 | 0.9 | 59* | 99
CCOc1ccc(NC(=O)c2cccc(OC(=S)N3CCOCC3)c2)cc1 | 0.9 | / | 0.9 | -14 | /
COCCOC(=O)C1=C(C)N=C2SCCC(=O)N2C1c1cccc(Br)c1 (stereo not drawn) | 1 | 103 | 1 | -6 | 95
Cc1cccc(C(=O)NC(NCc2ccco2)C(Cl)(Cl)Cl)c1 (stereo not drawn) | 0.9 | 61 | 0.9 | 12 | 66
Cc1cc(C)c(S(=O)(=O)c2cccc(Cl)c2)c(Cl)n1 | 1.1 | / | 1 | 4 | /
Cc1ccc(OCC(=O)N/N=C\c2ccc(C)o2)c([N+](=O)[O-])c1 | 1 | / | 1 | 6 | /
CCOC(=O)c1c(-c2ccc(C)o2)csc1NC(=S)NC(=O)N(C)C | 0.7 | 72 | 0.7 | 2 | 77
NN/C(=C\[N+](=O)[O-])Nc1ccc(Cl)cc1 | 2* | / | 1.5 | 11 | /
CN(CC(O)COc1ccc(S(=O)(=O)N2CCOCC2)cc1)C1CCCCC1 (stereo not drawn) | 0.9 | 93 | 0.9 | 97* | 85
CCOC(=O)c1c(NC(=O)C(Sc2ccccc2)c2ccccc2)sc(C(=O)N(C)C)c1C (stereo not drawn) | 1 | 53 | 0.9 | 98* | 58
CC1=NN(C(=O)c2ccc(Cn3nc(C)cc3C)o2)C(O)(C(F)(F)F)C1 (stereo not drawn) | 1 | 84 | 1 | -3 | 93
CCc1ccccc1NC(=O)c1ccc(-n2c(C)ccc2C)cc1 | 1 | 4 | 0.9 | 13 | 3.8*
COc1ccc(OC)c(/C=N/NC(=O)CSc2cc(C)nc3c(OC)cccc23)c1 | 1.1 | / | 1 | 7 | /
Cc1ccc(C2C3=C(CC(C)(C)CC3=O)N=C3c4ccccc4C(=O)C32)cc1 (stereo not drawn) | 1 | 36 | 0.9 | 99* | 62
O=C1N/C(=C/c2ccc(Br)cc2)C(O)=C1C=NCc1ccccc1 | 1.1 | 31 | 1.1 | 79* | 34
O=c1c2c3nc4ccccc4nc3n(-c3ccc4c(c3)OCCO4)c2ncn1CC1CCCO1 (stereo not drawn) | 0.8 | / | 0.9 | / | /
CC(C)NS(=O)(=O)c1ccc(NC(=S)NC(=O)c2ccc(-c3ccccc3)cc2)cc1 | 0.9 | 62 | 0.9 | 93* | 71
CCN(CC)S(=O)(=O)c1ccc(N2CCOCC2)c(NC(=O)C2CCCC2)c1 | 1 | 92 | 0.9 | 53* | 92
c1ccc(Cc2noc(CN3CCN(Cc4ccc5c(c4)OCO5)CC3)n2)cc1 | 1 | / | 1 | 90* | /
